Tests used:
[1] = Antioxidant activity of the compound assessed as inhibition of ABTS radicals at 9 uM after 20 mins by spectrophotometric analysis; assay type: functional
Method in brief: (§1)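 ABTS radical cation generated from ABTS and potassium persulfate in 0.1 M phosphate buffer pH 7.0, left 16 h in the dark at room temperature. Blank absorbance at 734 nm adjusted to about 1.0. Samples from 2 mM stocks in MeOH/phosphate buffer 1:1. A734 read at room temperature after exactly 20 min. %inhibition = (Ablank − Asample)/Ablank, mean of triplicates.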

[2] = Antioxidant activity of the compound assessed as inhibition of ABTS radicals after 20 mins by spectrophotometric analysis; assay type: functional; method in brief: as §1
[3] = Antioxidant activity of the compound assessed as inhibition of ABTS radicals at 33 uM after 20 mins by spectrophotometric analysis; assay type: functional
[4] = molecular target: Glutamate receptor ionotropic, NMDA 2B (Rattus norvegicus, UniProt Q00960); experiment: Displacement of [3H]Ifenprodil from NMDA receptor GluN2B subunit in Wistar rat cerebral cortex; assay type: tissue-based
Chain of Glutamate receptor ionotropic, NMDA 2B (Rattus norvegicus, UniProt Q00960) (Q00960 whole entry): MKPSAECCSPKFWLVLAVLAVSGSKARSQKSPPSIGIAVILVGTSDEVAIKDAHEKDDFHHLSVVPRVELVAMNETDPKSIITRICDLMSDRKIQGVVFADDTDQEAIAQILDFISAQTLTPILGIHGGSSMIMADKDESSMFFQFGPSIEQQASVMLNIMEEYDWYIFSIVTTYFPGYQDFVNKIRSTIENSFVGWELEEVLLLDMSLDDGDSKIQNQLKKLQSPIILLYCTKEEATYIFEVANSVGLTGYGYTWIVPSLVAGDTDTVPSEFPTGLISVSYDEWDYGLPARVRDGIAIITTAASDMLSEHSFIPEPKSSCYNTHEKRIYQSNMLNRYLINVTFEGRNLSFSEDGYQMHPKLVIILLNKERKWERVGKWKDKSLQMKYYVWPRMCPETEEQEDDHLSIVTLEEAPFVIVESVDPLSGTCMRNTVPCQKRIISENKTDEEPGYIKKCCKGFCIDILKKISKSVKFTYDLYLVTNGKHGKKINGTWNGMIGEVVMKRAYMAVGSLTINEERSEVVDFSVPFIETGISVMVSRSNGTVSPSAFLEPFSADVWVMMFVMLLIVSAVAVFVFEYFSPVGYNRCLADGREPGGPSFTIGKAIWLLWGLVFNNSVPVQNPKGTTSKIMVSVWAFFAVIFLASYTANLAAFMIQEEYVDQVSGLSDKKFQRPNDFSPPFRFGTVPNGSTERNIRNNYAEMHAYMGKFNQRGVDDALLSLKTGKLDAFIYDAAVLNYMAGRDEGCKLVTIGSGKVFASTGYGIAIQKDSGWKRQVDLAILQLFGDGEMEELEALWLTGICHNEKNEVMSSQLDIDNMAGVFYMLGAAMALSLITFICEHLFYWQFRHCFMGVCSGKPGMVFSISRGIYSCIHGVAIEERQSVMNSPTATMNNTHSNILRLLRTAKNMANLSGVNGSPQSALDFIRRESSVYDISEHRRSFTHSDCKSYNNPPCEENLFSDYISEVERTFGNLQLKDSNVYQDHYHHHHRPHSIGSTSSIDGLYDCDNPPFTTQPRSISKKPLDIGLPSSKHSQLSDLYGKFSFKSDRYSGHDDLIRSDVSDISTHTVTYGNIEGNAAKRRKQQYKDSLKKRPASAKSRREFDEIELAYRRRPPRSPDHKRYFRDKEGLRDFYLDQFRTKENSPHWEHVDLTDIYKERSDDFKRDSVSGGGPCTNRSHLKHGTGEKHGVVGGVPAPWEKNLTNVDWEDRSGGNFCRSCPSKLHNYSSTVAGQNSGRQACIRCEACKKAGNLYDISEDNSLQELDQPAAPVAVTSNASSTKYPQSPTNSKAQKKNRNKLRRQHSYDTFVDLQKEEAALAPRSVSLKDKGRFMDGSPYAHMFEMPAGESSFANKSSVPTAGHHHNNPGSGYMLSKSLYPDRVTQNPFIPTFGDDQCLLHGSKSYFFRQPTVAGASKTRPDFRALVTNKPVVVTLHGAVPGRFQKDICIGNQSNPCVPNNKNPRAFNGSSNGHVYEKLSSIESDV

[5] = molecular target: Glutamate receptor ionotropic, NMDA 2B (Rattus norvegicus) (UniProt Q00960); experiment: Displacement of [3H]Ifenprodil from NMDA receptor GluN2B subunit in Wistar rat cerebral cortex at 0.1 uM; assay type: tissue-based
Chain of Glutamate receptor ionotropic, NMDA 2B (Rattus norvegicus) (Q00960 27-1482 limits assumed): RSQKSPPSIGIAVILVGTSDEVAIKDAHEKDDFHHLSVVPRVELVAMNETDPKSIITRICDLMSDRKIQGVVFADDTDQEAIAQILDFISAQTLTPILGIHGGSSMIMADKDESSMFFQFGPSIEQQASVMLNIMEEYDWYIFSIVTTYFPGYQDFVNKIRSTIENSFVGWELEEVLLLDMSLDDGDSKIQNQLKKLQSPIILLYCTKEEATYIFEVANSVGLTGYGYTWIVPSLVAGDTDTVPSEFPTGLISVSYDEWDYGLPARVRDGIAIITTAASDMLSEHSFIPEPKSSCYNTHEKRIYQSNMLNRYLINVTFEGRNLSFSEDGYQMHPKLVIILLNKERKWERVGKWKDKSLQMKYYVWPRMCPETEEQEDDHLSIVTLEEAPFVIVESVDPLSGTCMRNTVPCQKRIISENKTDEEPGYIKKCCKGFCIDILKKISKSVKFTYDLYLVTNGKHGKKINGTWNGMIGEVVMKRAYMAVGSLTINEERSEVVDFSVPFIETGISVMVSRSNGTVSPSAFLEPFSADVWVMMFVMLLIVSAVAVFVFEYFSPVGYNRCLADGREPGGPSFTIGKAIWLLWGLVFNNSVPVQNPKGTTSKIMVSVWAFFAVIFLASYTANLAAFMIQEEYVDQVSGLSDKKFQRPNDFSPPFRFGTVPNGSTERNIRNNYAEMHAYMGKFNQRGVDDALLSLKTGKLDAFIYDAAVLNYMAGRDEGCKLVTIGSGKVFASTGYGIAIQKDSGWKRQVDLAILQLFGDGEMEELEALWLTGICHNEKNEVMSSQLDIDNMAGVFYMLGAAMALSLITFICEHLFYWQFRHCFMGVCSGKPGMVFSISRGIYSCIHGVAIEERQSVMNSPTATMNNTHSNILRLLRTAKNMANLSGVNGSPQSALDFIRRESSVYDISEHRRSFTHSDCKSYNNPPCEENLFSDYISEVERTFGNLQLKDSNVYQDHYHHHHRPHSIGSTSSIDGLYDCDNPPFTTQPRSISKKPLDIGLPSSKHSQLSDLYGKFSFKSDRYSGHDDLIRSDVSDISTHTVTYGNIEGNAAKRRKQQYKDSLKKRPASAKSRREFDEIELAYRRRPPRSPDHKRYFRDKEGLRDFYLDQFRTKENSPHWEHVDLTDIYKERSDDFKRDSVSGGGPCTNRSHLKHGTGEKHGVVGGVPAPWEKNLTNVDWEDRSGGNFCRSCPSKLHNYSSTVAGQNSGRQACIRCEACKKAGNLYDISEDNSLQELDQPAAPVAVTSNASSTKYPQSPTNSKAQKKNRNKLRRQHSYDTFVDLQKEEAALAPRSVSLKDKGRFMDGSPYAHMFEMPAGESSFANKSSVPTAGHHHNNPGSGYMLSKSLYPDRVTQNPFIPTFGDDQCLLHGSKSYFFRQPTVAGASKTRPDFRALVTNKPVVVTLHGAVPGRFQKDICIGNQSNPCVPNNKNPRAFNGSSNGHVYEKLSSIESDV

[6] = molecular target: Glutamate receptor ionotropic, NMDA 2B (Rattus norvegicus) (UniProt Q00960); experiment: Displacement of [3H]Ifenprodil from NMDA receptor GluN2B subunit in Wistar rat cerebral cortex at 10 uM; assay type: tissue-based
[7] = Antioxidant activity of the compound assessed as inhibition of ABTS radicals at 17 uM after 20 mins by spectrophotometric analysis; assay type: functional; method in brief: as §1
[8] = molecular target: Glutamate receptor ionotropic, NMDA 2B (Homo sapiens, UniProt Q05586+Q13224); experiment: Inhibition of NMDA receptor GluN2B subunit (unknown origin)
Chain of Glutamate receptor ionotropic, NMDA 2B (Homo sapiens, UniProt Q05586+Q13224) (Q13224 whole entry, one chain of several): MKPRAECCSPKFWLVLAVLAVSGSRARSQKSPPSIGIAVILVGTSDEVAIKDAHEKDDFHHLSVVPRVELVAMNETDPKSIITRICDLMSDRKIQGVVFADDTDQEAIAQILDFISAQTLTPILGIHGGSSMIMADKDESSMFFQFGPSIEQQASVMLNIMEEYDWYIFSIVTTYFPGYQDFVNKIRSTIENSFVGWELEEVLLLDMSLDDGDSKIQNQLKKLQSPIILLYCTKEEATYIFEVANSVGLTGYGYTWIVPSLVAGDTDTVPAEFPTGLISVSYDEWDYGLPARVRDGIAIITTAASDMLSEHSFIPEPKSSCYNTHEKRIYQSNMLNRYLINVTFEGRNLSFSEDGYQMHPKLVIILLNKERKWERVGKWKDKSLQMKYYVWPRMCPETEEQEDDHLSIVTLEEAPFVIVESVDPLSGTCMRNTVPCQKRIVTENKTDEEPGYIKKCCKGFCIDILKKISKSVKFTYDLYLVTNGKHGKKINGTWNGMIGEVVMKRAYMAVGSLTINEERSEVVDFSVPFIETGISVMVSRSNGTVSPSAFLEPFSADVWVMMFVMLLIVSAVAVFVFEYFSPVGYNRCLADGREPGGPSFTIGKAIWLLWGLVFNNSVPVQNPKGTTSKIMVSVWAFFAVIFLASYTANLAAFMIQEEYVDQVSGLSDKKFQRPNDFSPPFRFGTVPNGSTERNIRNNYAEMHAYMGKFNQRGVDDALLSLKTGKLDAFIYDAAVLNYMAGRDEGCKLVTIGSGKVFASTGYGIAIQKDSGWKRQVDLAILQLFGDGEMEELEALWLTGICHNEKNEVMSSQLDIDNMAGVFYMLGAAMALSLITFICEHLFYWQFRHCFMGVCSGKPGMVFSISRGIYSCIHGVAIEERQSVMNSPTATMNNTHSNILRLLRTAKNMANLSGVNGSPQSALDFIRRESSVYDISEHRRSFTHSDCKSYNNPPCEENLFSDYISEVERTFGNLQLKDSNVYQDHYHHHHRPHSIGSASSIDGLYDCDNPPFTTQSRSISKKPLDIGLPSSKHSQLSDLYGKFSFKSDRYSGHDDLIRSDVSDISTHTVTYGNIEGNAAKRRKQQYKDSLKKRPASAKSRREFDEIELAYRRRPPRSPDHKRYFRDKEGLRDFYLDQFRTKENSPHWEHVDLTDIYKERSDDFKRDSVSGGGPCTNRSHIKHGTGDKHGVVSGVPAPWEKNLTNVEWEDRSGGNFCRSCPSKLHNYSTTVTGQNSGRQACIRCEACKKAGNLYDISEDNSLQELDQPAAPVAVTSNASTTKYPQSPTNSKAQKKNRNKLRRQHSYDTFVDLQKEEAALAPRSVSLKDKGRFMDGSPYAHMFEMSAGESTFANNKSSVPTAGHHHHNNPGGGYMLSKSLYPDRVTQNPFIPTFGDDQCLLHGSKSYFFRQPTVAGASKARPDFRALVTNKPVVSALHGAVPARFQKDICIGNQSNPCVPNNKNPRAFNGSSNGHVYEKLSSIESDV

[9] = tested on: Mus musculus; experiment: Anticonvulsant activity in ip dosed sound-induced DBA/2 mouse seizure model assessed as tonus phase latency; assay type: functional; details: DBA/2, ip
Method in brief: (§2)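 DBA/2 mice (8–12 g, 22–25 days old, either sex), groups of 10. Compound given ip at 0.1 mL/10 g in 50% DMSO/50% saline; vehicle controls. Auditory stimulus (12–16 kHz, 109 dB) applied 30 min later for 60 s or until tonic extension, after 60 s habituation. Latency to and incidence of seizure phases scored; Fisher's exact test. ED50 by Litchfield–Wilcoxon.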

[10] = molecular target: Glutamate receptor ionotropic, NMDA 2B (Mus musculus) (UniProt Q01097); experiment: Antagonist activity at NMDA receptor GluN2B subunit in FVB mouse CA1 pyramidal neurons assessed as reversible reduction of excitatory post synaptic current amplitude at 50 nM at holding potential of -60 mV measured for 5 mins by patch clamp technique in presence of Mg2+free ACSF relative to control; assay type: cell-based; parameters: scale not given: the % may be the effect or the level left; details: Pyramidal neuron
Method in brief: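 Whole-cell recordings of NMDA receptor-mediated EPSCs in mouse hippocampal slices, with glycine (10 µM) and bicuculline (5 µM) in the bath. Compound applied for 5 min, then washed out. EPSC amplitude taken as peak minus baseline and measured over 5 min in control and in drug for each neuron. Expressed as % of control, n = 4; unpaired Student's t test.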

[11] = tested on: Mus musculus; experiment: Anticonvulsant activity in ip dosed sound-induced DBA/2 mouse seizure model assessed as clonus phase latency; assay type: functional; details: DBA/2, ip; method in brief: as §2

Oc1ccc2cc[nH]c2c1
inhibition [1]: 83%
inhibition [2]: Dose-dependent effect
inhibition [3]: > 89.8%

O=C(CN1CCC(Cc2ccc(F)cc2)CC1)c1c[nH]c2cc(O)ccc12
IC50 [4]: 9.1 nM
inhibition [5]: 82%

COc1cc2[nH]cc(C(=O)C(=O)N3CCC(Cc4ccccc4)CC3)c2cc1OC
inhibition [6]: 9%

O=C(C(=O)N1CCC(Cc2ccc(F)cc2)CC1)c1c[nH]c2ccc(O)cc12
inhibition [5]: 11%

O=C(CN1CCC(Cc2ccc(F)cc2)CC1)c1c[nH]c2ccc(O)cc12
IC50 [4]: 51 nM
inhibition [5]: 60%

Oc1cc2cc[nH]c2cc1O
inhibition [1]: 54.4%
inhibition [2]: Dose-dependent effect
inhibition [7]: > 84.4%

O=C(C(=O)N1CCC(Cc2ccccc2)CC1)c1c[nH]c2cc(O)c(O)cc12
inhibition [5]: 40%

COc1ccc2[nH]cc(C(=O)CN3CCC(Cc4ccc(F)cc4)CC3)c2c1
inhibition [6]: 73%

CS(=O)(=O)Nc1ccc2[nH]cc(C(=O)C(=O)N3CCC(Cc4ccc(F)cc4)CC3)c2c1
inhibition [5]: 4%

O=C(C(=O)N1CCC(Cc2ccc(F)cc2)CC1)c1c[nH]c2cc(O)c(O)cc12
inhibition [5]: 38%

CS(=O)(=O)Nc1ccc2c(C(=O)CN3CCC(Cc4ccc(F)cc4)CC3)c[nH]c2c1
IC50 [4]: 9.4 nM
inhibition [5]: 81%

Nc1ccc2[nH]cc(C(=O)CN3CCC(Cc4ccc(F)cc4)CC3)c2c1
inhibition [5]: 33%

c1ccc2[nH]ccc2c1
inhibition [2]: Dose-dependent effect
inhibition [3]: 25.6%

CS(=O)(=O)Nc1ccc2c(C(=O)C(=O)N3CCC(Cc4ccc(F)cc4)CC3)c[nH]c2c1
IC50 [4]: 18 nM
inhibition [5]: 67%

O=C(O)/C=C/c1ccc(O)c(O)c1
inhibition [2]: Dose-dependent effect
inhibition [7]: 71.5%
inhibition [3]: > 93.4%

COc1ccc2c(C(=O)CN3CCC(Cc4ccc(F)cc4)CC3)c[nH]c2c1
inhibition [6]: 82%

O=C(CN1CCC(Cc2ccccc2)CC1)c1c[nH]c2ccccc12
IC50 [8]: 769 nM

O=C(C(=O)N1CCC(Cc2ccc(F)cc2)CC1)c1c[nH]c2cc(O)ccc12
IC50 [4]: 20 nM
inhibition [5]: 61%

O=C(CN1CCC(Cc2ccccc2)CC1)c1c[nH]c2cc(O)c(O)cc12
ED50 [9]: 76.7 µmol/kg
IC50 [4]: 5.5 nM
inhibition [5]: 91%
Activity [10]: 57%
ED50 [11]: 89.4 µmol/kg

Nc1ccc2c(C(=O)CN3CCC(Cc4ccc(F)cc4)CC3)c[nH]c2c1
inhibition [5]: 12%

COc1ccc2[nH]cc(C(=O)C(=O)N3CCC(Cc4ccc(F)cc4)CC3)c2c1
inhibition [6]: 35%

COc1cc2[nH]cc(C(=O)CN3CCC(Cc4ccccc4)CC3)c2cc1OC
inhibition [5]: 1%

CS(=O)(=O)Nc1ccc2[nH]cc(C(=O)CN3CCC(Cc4ccc(F)cc4)CC3)c2c1
inhibition [5]: 10%

COc1ccc2c(C(=O)C(=O)N3CCC(Cc4ccc(F)cc4)CC3)c[nH]c2c1
inhibition [5]: 27%

Oc1ccc2[nH]ccc2c1
inhibition [1]: 79.8%
inhibition [2]: Dose-dependent effect
inhibition [3]: > 90.1%

O=C(O)c1cc(O)c(O)c(O)c1
inhibition [1]: 61.6%
inhibition [2]: Dose-dependent effect
inhibition [7]: > 94.1%
inhibition [3]: > 93.9%

O=C(CN1CCC(Cc2ccc(F)cc2)CC1)c1c[nH]c2cc(O)c(O)cc12
IC50 [4]: 30 nM
inhibition [5]: 84%

— ChEMBL document CHEMBL3102802, “Synthesis, modelling and biological characterization of 3-substituted-1H-indoles as ligands of GluN2B-containing N-methyl-d-aspartate receptors” (Bioorg Med Chem, 2014)
